TAAR1 antag = human TAAR1 antagonism; 1.5% of 360,000 active; Q96RJ0; AID 624466; CHO RD-HGA16 TAAR1, Fluo-8 calcium fluorescence, antagonist; inhibition, % at 3 µM;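 active = inhibition above a per-plate cutoff, the mean inhibition of test compounds on that plate plus 3 SD, cut at about 49% in these data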
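test system = CHO RD-HGA16 cells bearing hTAAR1 | replication = singlicate | controls = DMSO-only wells and EC80 β-PEA-stimulated wells | reagent = EC80 β-phenethylamine stimulus | read-out basis = percent inhibition of PEA-evoked calcium signal, max/basal emission ratio | schedule = seeding 17-24 h prior, 75-min 37 °C, 30-min RT dye loading | signal = kinetic Fluo-8 calcium fluorescence measurement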
V1aR counter = activates human V1a receptor in oxytocin agonist counter-screen; CHO-V1R cells, Fluo-8 calcium fluorescence, agonist mode; 0% DMSO, 100% 3 nM vasopressin; AID 2797; activation, % at 3 µM; 0.25% of 320,000 active;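 active = activation above the mean activation of all tested compounds plus 3 SD, per screening run, cut at about 20% in these data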;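 also: signal is peak over basal fluorescence ratio across a 100 second FLIPR read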
Target sequence (P37288 whole entry, looked up): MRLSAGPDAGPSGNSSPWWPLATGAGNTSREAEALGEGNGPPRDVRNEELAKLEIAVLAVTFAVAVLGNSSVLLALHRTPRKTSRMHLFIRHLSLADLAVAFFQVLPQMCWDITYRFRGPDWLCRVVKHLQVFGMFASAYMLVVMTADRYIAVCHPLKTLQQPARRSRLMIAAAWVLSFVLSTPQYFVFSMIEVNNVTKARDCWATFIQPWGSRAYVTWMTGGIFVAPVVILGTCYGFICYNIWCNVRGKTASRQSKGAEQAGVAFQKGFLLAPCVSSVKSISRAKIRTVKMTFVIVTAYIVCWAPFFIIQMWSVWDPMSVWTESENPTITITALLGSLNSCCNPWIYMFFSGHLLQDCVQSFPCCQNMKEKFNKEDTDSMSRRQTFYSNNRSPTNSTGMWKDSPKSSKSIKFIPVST
OXTR ag = human OXTR agonism | 0.32% of 320,000 active | activation, % at 3 µM | P30559 | CHO-OTR cells, Fluo-8 calcium fluorescence; normalized: DMSO 0%, oxytocin 100% | AID 2435;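 active = activation above the mean of all tested compounds plus 3 SD, cutoff set per screening run, cut at about 20% in these data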;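 also: peak over basal fluorescence ratio from a 100 s FLIPR kinetic read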
Target sequence (P30559 whole entry, looked up): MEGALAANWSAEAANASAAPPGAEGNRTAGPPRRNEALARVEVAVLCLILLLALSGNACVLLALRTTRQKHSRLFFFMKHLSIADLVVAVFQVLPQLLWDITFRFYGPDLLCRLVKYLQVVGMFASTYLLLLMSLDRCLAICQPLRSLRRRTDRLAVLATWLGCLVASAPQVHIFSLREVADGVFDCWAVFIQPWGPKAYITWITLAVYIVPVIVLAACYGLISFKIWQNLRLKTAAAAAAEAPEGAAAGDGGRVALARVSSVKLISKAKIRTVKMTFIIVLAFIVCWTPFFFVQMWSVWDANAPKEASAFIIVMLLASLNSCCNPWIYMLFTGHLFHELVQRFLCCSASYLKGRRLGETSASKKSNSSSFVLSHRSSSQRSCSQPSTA
TAAR1 agonist = agonists of human TAAR1. Q96RJ0. CHO RD-HGA16 TAAR1, Fluo-8 calcium fluorescence; vehicle wells 0%, saturating PEA agonist 100%. activation, % at 3 µM. 0.99% of 360,000 active. AID 624467;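 active = activation above the mean activation of all test compounds in the run plus 3 SD, cut at about 38% in these data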
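System: CHO-derived RD-HGA16 cells with stable Gα16 and human TAAR1. Times: 17-24 h plating, Fluo-8 75 min 37 °C, 30 min RT. Measured by: calcium-sensitive Fluo-8 signal, excitation 470-495, emission 515-575 nm. Read-out basis: % activation relative to PEA EC100 response. Control set: DMSO and PEA EC100. Repeats: no replicates (n 1).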
OXTR potentiate = potentiators of human oxytocin receptor. CHO-OTR cells, Fluo-8 calcium fluorescence, potentiator mode; 0% = oxytocin EC15, 100% = EC100. activation, % at 3 µM. P30559. 0.061% of 320,000 active;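 active = activation above that plate's cutoff, the mean activation of tested compounds plus 3 SD, cut at about 6.6% in these data, passing the limit was not always enough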
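Assay system: CHO-OTR cells, human receptor / Also added: oxytocin at about EC15, sub-maximal agonist stimulus / Dosing: single dose, 3.0 µM nominal final compound concentration / Incubation: 6 min pre-incubation, 100 s read / Technique: Fluo-8 calcium dye fluorescence / Read-out: % activation vs EC15 and EC100 oxytocin / Benchmarks: EC15 oxytocin low, 75 nM oxytocin high / Replicates: singlicate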
TAAR1 nonsel count = counter-screen for TAAR1 antagonists: nonselective antagonists | shares compounds with TAAR1 antag | 77% of 2,400 active | AID 651780 | inhibition, % at 3 µM | counterscreen cell line, calcium fluorescence, antagonist mode; in the data active = inhibition above about 22%;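 also: CHO-Ga16 host cells stimulated with ATP at an EC80 level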
TAAR1 antag conf = confirmation of human TAAR1 antagonists; shares compounds with TAAR1 antag; TAAR1-expressing cells, fluorescence antagonist read-out; inhibition, % at 3 µM; 40% of 2,400 active; AID 651785; in the data active = inhibition above about 49%;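 also: CHO-Ga16 host cells challenged with agonist PEA near its EC80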
Ga16 ag counter-1 = nonselective Ga16 agonist in TAAR1 antagonist counter-screen. shares compounds with TAAR1 antag. Ga16-expressing cells, calcium fluorescence, agonist counterscreen. activation, % at 3 µM. 18% of 2,400 active; in the data active = activation above about 12%
TAAR1 ag count = TAAR1 agonism, antagonist counter-screen; activation, % at 3 µM; hTAAR1 cell line, fluorescence activation, agonist mode; 2% of 2,400 active; shares compounds with TAAR1 antag; in the data active = activation above about 37%;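 also: CHO cells stably expressing TAAR1 with calcium dye readout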
TAAR1 ag conf = confirmation of human TAAR1 agonists; shares compounds with TAAR1 agonist; AID 651783; activation, % at 3 µM; 82% of 2,400 active; CHO RD-HGA16 TAAR1, Fluo-8 calcium fluorescence; scaled: DMSO 0%, maximal phenethylamine 100%;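 active = activation above a cutoff set at the run's mean compound activation plus 3 SD, cut at about 39% in these data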
Ga16 ag counter-2 = nonselective agonism, TAAR1 counter-screen; activation, % at 3 µM; 50% of 2,400 active; shares compounds with TAAR1 agonist; CHO-Ga16 parental, Fluo-8 calcium fluorescence; normalized to maximal ATP response, DMSO zero;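 active = activation above the run cutoff, the mean activation over all tested wells plus 3 SD, cut at about 12% in these data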
TAAR1 desensitize = counter-screen for human TAAR1 agonists: agonists that desensitize TAAR1; CHO RD-HGA16 hTAAR1, Fluo-8 calcium, beta-PEA response inhibition; 46% of 2,400 active; AID 651951; shares compounds with TAAR1 agonist; inhibition, % at 3 µM;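 active = inhibition above the run cutoff, the mean inhibition of all test compounds plus 3 SD, cut at about 49% in these data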;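 also: beta-PEA stimulus applied at its EC80; loss of beta-PEA calcium signal after compound pretreatment read as receptor desensitization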
Ga16 antag count = nonselective Ga16 antagonism, counter-screen. shares compounds with TAAR1 agonist. CHO-Ga16 ATP-induced calcium, Fluo-8 fluorescence. inhibition, % at 3 µM. 39% of 2,400 active. AID 651952;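 active = inhibition above the plate's mean compound inhibition plus 3 SD, computed per plate, cut at about 22% in these data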
A number is an active result; n = inactive; x = no result given. The list is not random: actives were taken first. Their share in the collection is about 2.3%.

SMILES	TAAR1 antag	V1aR counter	OXTR ag	TAAR1 agonist	OXTR potentiate	TAAR1 nonsel count	TAAR1 antag conf	Ga16 ag counter-1	TAAR1 ag count	others
CCOC(=O)N1CCN(Cc2nc3ccc([N+](=O)[O-])cc3c(=O)n2-c2ccccc2F)CC1	71.3	n	n	n	n	n	n	n	n
CCOC(=O)C1=C(C)NC(C)=C(C(=O)OCC)C1C(=O)OCC(=O)NC1CCCCC1	61.1	n	n	n	n	27.4	52.0	n	n
CCCCOc1ccc(N(CC(=O)NC2CCCCC2)C(=O)CCC(=O)Nc2ccccn2)cc1	n	n	n	n	n	x	x	x	x
C=CCc1cccc(/C=N/NC(=O)c2ccc3nc[nH]c3c2)c1O	n	n	n	n	n	x	x	x	x
CC(C)(C)c1cc(NC(=O)Nc2ccccc2)no1	n	n	n	n	n	x	x	x	x
COc1ccc(C(=O)O)cc1S(=O)(=O)N(C)CCc1cccnc1	n	n	n	n	n	x	x	x	x
Cc1c(-c2ccccc2)oc2c(C(=O)OCC(=O)Nc3cccc(F)c3)cccc2c1=O	63	n	n	n	n	33	64	n	n
Cc1ccc(NC(=S)N2CCc3[nH]c4ccccc4c3C2)cc1	64.5	n	n	69.0	n	x	x	x	x	TAAR1 ag conf=49.0;Ga16 ag counter-2=n;TAAR1 desensitize=n;Ga16 antag count=n
Cn1cc(Br)c(C(=O)NC(=S)Nc2ccc(S(N)(=O)=O)cc2)n1	n	n	n	n	n	x	x	x	x
COc1ccc(C(=O)Nc2ccc3c(c2)CCCN3C(=O)c2cccs2)c(OC)c1	54.7	n	n	n	n	25.9	n	n	n
C[C@@H](NS(=O)(=O)c1c(F)cccc1F)c1ccccc1	n	x	x	n	x	x	x	x	x
Cc1cc(C)cc(C(=O)NCC(=O)OC(C)C(=O)N(C)c2ccccc2)c1 (centres undefined)	n	n	n	n	n	x	x	x	x
CCOc1ccc(N=NC2C(=O)N(C(N)=S)N=C2C)cc1 (centres undefined)	n	n	n	n	n	x	x	x	x
COC(=O)c1cc2c(c3c4cc(C)ccc4n(S(=O)(=O)c4ccc(C)cc4)c13)C(=O)N(Cc1ccccc1)C2	n	x	x	n	x	x	x	x	x
O=C(Cc1ccc(F)cc1)Nc1nc(-c2ccc(F)cc2)cs1	82	n	n	n	n	46	57	n	n
CCN1CCN(c2ccc(NC(=O)CCc3c(C)nc4c(-c5ccccc5)c(C)nn4c3C)cc2)CC1	x	n	n	x	n	x	x	x	x	Ga16 ag counter-2=n;Ga16 antag count=n
O=C(NCCCCc1ccccc1)c1cccc(NC(=O)C2CCC2)c1	n	x	x	n	x	x	x	x	x
COc1ccc(NS(=O)(=O)c2cccc(C(=O)NCC3(N4CCOCC4)CCCCC3)c2)cc1	n	n	n	n	n	x	x	x	x
COc1cccc(-c2c(C(=O)N/N=C/c3ccco3)nnn2-c2nonc2N)c1	n	n	n	78	n	x	x	x	x	TAAR1 ag conf=97;Ga16 ag counter-2=52;TAAR1 desensitize=n;Ga16 antag count=n
O=C(Nc1ccc(C2SCCS2)cc1)c1ccccc1	n	n	n	63	n	x	x	x	x	TAAR1 ag conf=62;Ga16 ag counter-2=28;TAAR1 desensitize=n;Ga16 antag count=36
Cc1cccc(C(=O)NN2C(=O)C3C(c4ccccc4)C=CC(c4ccccc4)C3C2=O)c1 (centres undefined)	91.6	n	n	n	n	53.5	59.5	13.6	n
O=C(NCc1ccco1)c1cccc(-c2nnc(-c3ccccc3)o2)c1	62	n	n	n	n	22	n	n	n
CCCCn1c(N)c(N(CCOC)C(=O)c2cc3c(s2)CCC3)c(=O)[nH]c1=O	n	n	n	n	n	x	x	x	x
COc1ccc(C)cc1NC(=O)Cc1csc(NC(=O)Nc2ccccc2OC)n1	72.6	x	x	n	x	26.9	n	n	n
O=C(NCCCCc1ccccc1)c1cccc(NC(=O)C2CCCC2)c1	64	x	x	n	x	25	n	n	n
SMILES	TAAR1 antag	V1aR counter	OXTR ag	TAAR1 agonist	OXTR potentiate	TAAR1 nonsel count	TAAR1 antag conf	Ga16 ag counter-1	TAAR1 ag count	others
CCN(CC)c1ccc(S(=O)(=O)N2CCOCC2)cc1NC(=O)COC(=O)/C=C/c1ccccc1	69.7	x	x	n	x	31.0	n	n	n
O=C(Nc1ccc2c(c1)CCCN2C(=O)c1ccco1)c1cc([N+](=O)[O-])ccc1Cl	61.3	n	n	n	n	25.6	n	n	n
O=C(NC1CCCCC1)C(=S)NCCc1ccccc1	n	n	n	58	n	x	x	x	x	TAAR1 ag conf=76;Ga16 ag counter-2=n;TAAR1 desensitize=62;Ga16 antag count=n
C=C(C)C(=O)OCC(O)COc1ccc(C(C)(C)c2ccc(OCC(O)COC(=O)C(=C)C)cc2)cc1 (centres undefined)	92	n	n	n	n	55	70	19	n
CCCCCNc1nc(-c2ccccc2)nc(-n2ccnc2)n1	n	n	n	n	n	x	x	x	x
O=C(C[C@@H]1C/C=C/CC[C@@H](Cc2ccc(F)cc2)C(=O)O[C@@H](c2ccccc2)CNC1=O)NCCO	65.5	n	n	n	n	26.0	49.3	n	n
CC(C(=O)Nc1cc([N+](=O)[O-])ccc1Cl)N1CCN(c2ccccc2O)CC1 (centres undefined)	n	n	n	n	n	x	x	x	x
NC(=O)c1ccc(CN2CCc3ccccc3C2)cc1	n	n	n	n	n	x	x	x	x
COc1ccc(S(=O)(=O)N2CCN(C(=O)c3cc(-c4ccccc4OC)n[nH]3)CC2)cc1	75.7	n	n	n	n	24.7	n	n	n
CC(C(=O)Nc1nc(-c2ccc(F)c(F)c2)cs1)N1C(=O)C2CC=CCC2C1=O (centres undefined)	78	n	n	n	n	45	60	n	n
O=C(c1ccc(Br)o1)N(Cc1ccccc1)Cc1ccccc1	49.8	n	n	n	n	n	n	n	n

Screening data: PubChem BioAssay, The Scripps Research Institute Molecular Screening Center
